# Screening data as filed in PubChem BioAssay.
# M1 ag: M1 muscarinic receptor agonists, primary screen, CHO-M1 cells, Fluo-4 calcium, agonist mode | hit rate 3% among 64,000 | B-score at 10 µM | Fluo-4 calcium fluorescence; stronger effect = higher value | Muscarinic acetylcholine receptor M1;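 active = fluorescence rise, raw or as B-score row- and column-corrected plate score, outside the 99.7% band of its plate's samples, either direction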
# D1 allo mod: D1 CRE-luciferase signal change, two-sided – cell-based, HEK293 D1, dopamine EC30, D1 allosteric modulator project, primary screen; hit rate 5.9% among 58,000; AID 641, 2007; D(1A) dopamine receptor (Homo sapiens), P21728; B-score at 10 µM; dopamine EC30 potentiation; actives deviate in either direction;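 active = luminescence count or its row- and column-corrected plate score outside the 99.7% band of the plate's sample wells, on either side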
# M1 antag: antagonists of rat M1 muscarinic receptor | AID 628, 2007 | hit rate 3.4% among 64,000 | Muscarinic acetylcholine receptor M1 (Rattus norvegicus), P08482 | CHO-M1 cells, Fluo-4 calcium, ACh EC80 antagonist mode; stronger effect = lower value | B-score at 10 µM;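 active = calcium fluorescence response, raw or row-and-column corrected B-score, differing from the plate sample mean either way at a set confidence level, mostly lower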
# Target sequence (P08482 whole entry, looked up): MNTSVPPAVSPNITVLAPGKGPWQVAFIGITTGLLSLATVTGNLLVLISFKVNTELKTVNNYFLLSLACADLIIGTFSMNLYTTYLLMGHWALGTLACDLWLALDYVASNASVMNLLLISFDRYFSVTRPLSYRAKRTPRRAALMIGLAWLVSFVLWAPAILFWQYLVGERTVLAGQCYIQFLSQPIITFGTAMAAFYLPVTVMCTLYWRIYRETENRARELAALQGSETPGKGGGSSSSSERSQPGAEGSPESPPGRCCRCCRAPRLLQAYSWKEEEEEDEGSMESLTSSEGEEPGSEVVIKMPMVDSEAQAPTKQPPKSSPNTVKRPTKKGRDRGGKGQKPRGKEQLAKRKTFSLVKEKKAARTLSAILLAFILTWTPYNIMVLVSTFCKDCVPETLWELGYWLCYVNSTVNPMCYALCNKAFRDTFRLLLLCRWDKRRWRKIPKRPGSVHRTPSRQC
# S1P1 ag-PAM: S1P1 agonists and agonism potentiators, primary screen, cell-based, primary and confirmation screens, CRE-bla reporter; hit rate 0.57% among 56,000; S1P1 CRE-bla cells, forskolin, beta-lactamase FRET, potentiator mode; S1P1 agonist co-added at EC20, 2 nM; 100% = saturating reference agonist, 0% = basal; Sphingosine 1-phosphate receptor 1 (Homo sapiens), P21453; activation, % at 9.5 µM; AID 449, 2006;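 active = activation above a cutoff set at the mean activation of all tested compounds plus 3 SD, cut at about 54% in these data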;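 also: forskolin at 4 µM as EC80 and the EC20 agonist is SEW2871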
# S1P3 agonist: human S1P3 receptor agonists, primary screen, cell-based, primary and confirmation, NFAT-BLA reporter; activation, % at 4.5 µM; Sphingosine 1-phosphate receptor 3 (Homo sapiens), Q99500; S1P3 NFAT-BLA reporter cells, agonism, FRET ratio; relative to 1 µM S1P, basal subtracted; hit rate 0.1% among 60,000;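 active = activation above the screen-wide mean plus 3 SD, cut at about 4.5% in these data, passing the limit was not always enough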
#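 Benchmarks: high control 1 µM S1P / System: stable CHO line with human S1P3, Gα16, NFAT-BLA reporter / Dosing: single compound concentration, 4.5 µM final / Timing: 4 h compound at 37 °C, 2 h substrate at RT / Measured by: FRET β-lactamase substrate fluorescence, excitation 405 nm, 460/535 nm emission ratio, background-subtracted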
# M1 antag confirm: rat M1 muscarinic receptor antagonists, confirmation, CHO cells, Fluo-4 calcium, duplicate; calcium response (max-min fluorescence) at 10 µM; ACh EC80 antagonism; stronger effect = lower value; shares compounds with M1 antag; hit rate 43% among 1,700;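 active = calcium response below the same-plate mean of wells given acetylcholine alone at its 80%-effect dose, minus 3 SD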
# mGluR4 antag: human mGluR4 response to M1 antagonist hits, M1 allosteric modulator project, cell-based, antagonist mode, secondary assay 1 | shares compounds with M1 antag | hit rate 0.9% among 1,700 | AID 678, 2007 | CHO-mGluR4 calcium flux, Fluo-4 fluorescence, glutamate EC80; stronger effect = lower value | fluorescence response (max-min) at 10 µM;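 active = fluorescence response below the plate's average for near-maximal glutamate wells, less 3 SD of those wells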;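 also: raw unnormalized fluorescence span taken in the window right after glutamate addition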
# Numbers stand for hits; n = inactive; x = no result shown. Most compounds without a hit are left out; they make up all but 11% or so of the library.
SMILES,M1 ag,D1 allo mod,M1 antag,S1P1 ag-PAM,S1P3 agonist,M1 antag confirm,mGluR4 antag
CC(OC(=O)c1cc(=O)[nH]c2ccccc12)c1ccccc1 (stereo not given),n,n,n,n,n,x,x
Cc1ccc(C(C)C)c(OCc2nc(-c3nonc3N)no2)c1,n,x,-2.35,92.0,17.1,n,n
O=S(=O)(c1ccc2c(c1)OCCO2)N1CCC(O)(c2ccc(Cl)cc2)CC1,n,n,-8.69,n,n,475,n
CC1(C)CC(=O)C(C=Nc2ccc(O)cc2)=C(O)C1,n,x,-2.21,n,n,n,n
C1CCN=C(Nc2nc3c(s2)CCCC3)CC1,n,n,-6.4,x,x,468,n
CCn1c(CNc2ccc(F)cc2)nnc1SCC(=O)Nc1ccc(OC)cc1OC,n,n,n,n,n,x,x
Cc1cc(-c2ccccc2)c2nncn2n1,n,n,-14,n,n,n,n
CCOC(=O)CN1C(=O)C(O)=C(C(C)=O)C1c1ccc(F)cc1 (stereo not given),n,n,n,n,n,x,x
C(=N\n1cnnc1)/c1ccc(-c2ccccc2)cc1,n,n,-7.45,n,n,n,n
Cc1cc(C)c2c(CN3CCN(Cc4ccc5c(c4)OCO5)CC3)cc(=O)oc2c1C,n,n,-6.15,n,n,376,n
Cc1ccc(Nc2nc(CSc3nnnn3C)cs2)cc1,n,n,-4.78,n,n,n,n
O=C(c1ccc2nc(N3CCCCC3)sc2c1)N1CCN(Cc2ccc3c(c2)OCO3)CC1,n,n,-0.948,n,n,n,n
COC(=O)c1ccccc1NC(=O)CN1CCC(n2nnc3cc(F)ccc32)CC1,n,x,-4.62,n,n,n,n
Brc1cccc(-c2cnc3n2CCCCC3)c1,n,-3.32,-12,n,n,81.1,n
CC(=NC1CCCCC1)C1=C(O)c2ccccc2C1=O,n,n,n,n,n,x,x
CC(=O)N1CCc2cc(S(=O)(=O)CCC(=O)O)ccc21,n,x,n,n,n,x,x
COc1ccc(Cn2c(CCC(=O)Nc3ccc(CC#N)cc3)nc3cccnc32)cc1,n,n,n,n,n,x,x
Cc1c(NC2=NC3(CCCCC3)Cc3ccccc32)c(=O)n(-c2ccccc2)n1C,n,n,-2.69,n,n,62,n
CN1CCN(c2ncnc3c2[nH]c2ccc(F)cc23)CC1,n,x,-6.16,n,n,n,n
CCN(CCCNC(=O)C1CCN(S(=O)(=O)c2cccc3nonc23)CC1)Cc1ccccc1,n,n,-6.83,x,x,304,n
Cc1nc2sccn2c(=O)c1CCN1CCC(=C(c2ccc(F)cc2)c2ccc(F)cc2)CC1,n,n,-5.14,n,n,324,n
O=C(c1cnccn1)N1CCN(C/C=C/c2ccccc2)CC1,n,x,n,x,x,x,x
CCn1c2ccccc2c2nc3cc(OC)c(OC)cc3nc21,n,n,-5.67,n,n,n,154
Cc1nc2ccccc2nc1N1CCCCC1,n,n,n,n,n,x,x
CNC(=O)C1C2C=CC3(O2)C1C(=O)N(C1CC1)C3C(=O)NCc1ccc(OC)cc1 (stereo not given),n,n,-2.08,x,x,n,n
SMILES,M1 ag,D1 allo mod,M1 antag,S1P1 ag-PAM,S1P3 agonist,M1 antag confirm,mGluR4 antag
O=c1oc2c(CN3CCOCC3)c(O)ccc2c2c1CCC2,n,n,n,n,n,x,x
COc1ccc(OC)c(CNC(=O)C2CCN(C(=O)N(C)C)CC2)c1,n,n,-3.04,n,n,n,n
COC(=O)CCCc1nc2ccccc2s1,n,n,-2.46,n,n,n,n
COc1ccc(N2C(=O)CC(n3c(CCCCO)nc4ccccc43)C2=O)cc1 (stereo not given),n,n,n,x,n,x,x
Clc1ccc(CSC2=NCCCN2)cc1Cl,n,n,-4,n,n,355,n
O=S(=O)(c1ccc2nc(COc3ccccc3)[nH]c2c1)N1CCOCC1,n,x,n,n,n,x,x
CC(C)OC(=O)CSc1nnc(-c2cccnc2)n1N,n,n,n,n,n,x,x
O=C(CSc1nnnn1-c1cccnc1)NCc1cccs1,n,n,n,n,n,x,x
COc1ccc(C(=O)c2no[n+]([O-])c2C(=O)c2ccc(OC)cc2)cc1,n,n,n,n,n,x,x
Cc1ccc(Cn2ccc(NC(=O)c3cc(-c4cccs4)on3)n2)cc1,n,n,n,n,n,x,x
CC(C)CCNC(=O)Cn1c(=O)oc2cc(S(=O)(=O)N3CCc4ccccc43)ccc21,n,n,-4.5,n,n,478,n
O=C(CCCn1c(=O)oc2ccccc21)N1CCc2ccccc2C1,n,n,n,x,x,x,x
CS(=O)(=O)N(CC(=O)N1CCN(c2cccc(Cl)c2)CC1)c1cccc(F)c1,n,n,n,n,n,x,x
O=C(O)CCN1C(=O)C(=C2CCCCCC2)SC1=S,n,n,n,n,n,x,x
Cc1ccc2nc(N3CCN(C(=O)c4cccs4)CC3)c(C#N)cc2c1,n,n,-2.25,n,n,n,n
Cn1c(N)c(C(=O)c2cc(-c3ccccn3)nc3ccccc23)c(=O)[nH]c1=O,n,n,n,n,n,x,x
Cc1nnc(SCC(=O)Nc2cccc(C(F)(F)F)c2)[nH]c1=O,n,n,n,n,n,x,x
COc1ccc(-c2noc(Cc3ccccc3OC)n2)cc1,n,n,n,n,n,x,x
CCN1CCN(Cc2c(OC)ccc3ccccc23)CC1,n,-3.6,-3,x,n,n,n
O=C(CN(c1ccccc1F)S(=O)(=O)c1ccccc1)N1CCCCCC1,n,n,n,x,x,x,x
COc1ccc(CCNC(=O)C2CCC(CNc3c(N4CCCC4)c(=O)c3=O)CC2)cc1OC (stereo not given),n,n,n,n,n,x,x
Cc1ccc2c(CC(=O)Nc3ccc(N4CCN(C)CC4)cc3C)coc2c1,n,-4.7,-3.17,n,n,334,n
Cc1[nH]n(CCC#N)c(=O)c1CC(=O)N1CCN(c2ccccc2)CC1,n,x,n,n,n,x,x
Cc1cc(-c2nsc(=O)o2)c(S(C)(=O)=O)s1,x,n,x,n,n,x,x
